DENV2 CPE rescue: inhibitors of DENV2 cytopathic effect, primary screen, cell-based, plate reader, single concentration. 350,000 tested, 1.7% active. DENV2-infected cells, cytopathic effect rescue. CPE inhibition, % at 9.99 µM; in the data active = CPE inhibition above about 20%, passing the limit was not always enough; inconclusive = no clear call, values can overlap the other calls; tested in BHK-21 cells;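 note: 0% = median of neutral control wells and 100% = median of positive control wells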
S100A4 MyoIIA: inhibitors of S100A4-myosin IIA peptide binding, primary screen, biochemical, fluorescence polarization, TAMRA-MyoIIA peptide; inhibition, % at 10.7 µM; AID 652163, 2013; 360,000 tested, 0.14% active;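 active = mean inhibition of at least 70% across replicates, with every replicate also reaching that level; inconclusive = mean inhibition reaches 70% but some replicates fall short; inactive = mean inhibition below 70%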
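Material: human S100A4 monomer with TAMRA-labelled myosin IIA peptide; buffer or medium: HEPES pH 7.2 with CaCl2, KCl, NaCl, DTT, Triton; compound dosing: one concentration per compound; schedule: 5 min incubation before reading; benchmarks: neutral control DMSO, positive control TFP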
E-selectin induc: E-selectin induction in HUVECs, primary screen, imaging, HUVEC, immunofluorescence imaging, single point; normalized: neutral wells 0, TNF-alpha wells 100; activation, % at 7.58 µM; 260,000 tested, 0.37% active;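 active = mean E-selectin-positive cell signal at least 10% of the positive control, reached in at least 60% of replicates, without over 20% cell loss; inconclusive = no rule given, readout overlaps actives, possibly toxicity-flagged; inactive = the rest, including those meeting only one limit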
Target sequence (P16581 whole entry, looked up): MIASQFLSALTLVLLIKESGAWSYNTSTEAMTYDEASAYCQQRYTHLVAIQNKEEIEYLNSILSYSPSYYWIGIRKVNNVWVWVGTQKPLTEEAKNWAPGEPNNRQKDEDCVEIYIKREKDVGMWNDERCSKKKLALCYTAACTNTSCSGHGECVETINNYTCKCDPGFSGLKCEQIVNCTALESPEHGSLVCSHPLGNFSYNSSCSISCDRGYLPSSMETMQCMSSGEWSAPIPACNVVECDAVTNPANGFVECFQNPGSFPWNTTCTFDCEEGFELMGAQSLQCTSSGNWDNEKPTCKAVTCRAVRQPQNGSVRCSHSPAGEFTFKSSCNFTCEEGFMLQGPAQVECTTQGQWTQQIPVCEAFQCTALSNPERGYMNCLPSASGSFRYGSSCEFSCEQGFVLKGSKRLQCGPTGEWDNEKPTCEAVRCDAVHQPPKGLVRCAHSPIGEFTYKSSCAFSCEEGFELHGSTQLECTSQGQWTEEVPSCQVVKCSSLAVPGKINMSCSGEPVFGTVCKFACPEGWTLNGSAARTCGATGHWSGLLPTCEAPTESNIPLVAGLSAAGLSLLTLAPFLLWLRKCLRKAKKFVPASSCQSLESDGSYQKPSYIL
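Test system: HUVEC | Signal: Immunofluorescence imaging | Read-out: Percent E-selectin-positive cells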
XiGFP reactiv: activators of inactive X chromosome reactivation, primary screen, imaging, XiGFP fibroblasts, GFP high-content imaging, set 2 | XiGFP mouse fibroblasts, % GFP-positive cells imaging, 3 d; cells co-treated with 5-aza-dC sensitizer; scaled so ellipticine positive control = 100% | activation, % at 7.58 µM | 360,000 tested, 0.055% active;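 active = mean normalized replicate activation at least 10% and every replicate at or above 10%; inconclusive = only one of the two criteria met; inactive = mean below 10% and not all replicates reach 10%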;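 note: 0% = median of on-plate neutral control wells and 100% = ellipticine 6 µM median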
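Material: XiGFP fibroblasts, SV40-immortalized; Buffer or medium: DMEM containing 5-aza-dC; Compound dosing: single point; Times: 3 days compound exposure.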
* marks the source's active call; other numbers are inactive results; u = inconclusive; x = no result given; ! = a repeat was not active. Compounds with a hit are over-represented: about 2% of the library has one in this group of screens.

SMILES | DENV2 CPE rescue | S100A4 MyoIIA | E-selectin induc | XiGFP reactiv
C[C@@H]1CN([C@H](C)CO)C(=O)c2cc(NC(=O)Cc3cn(C)c4ccccc34)ccc2O[C@H]1CN(C)Cc1ccc2c(c1)OCO2 | 3 | -25 | 1 | 0
CCN1CCN(CCc2nc3cc(NC(=O)COc4ccc(Cl)cc4)ccc3n2C)CC1 | 25* | 2 | 0 | 0
O=S(=O)(Nc1cccc(Cl)c1)c1cccc(-n2cnnn2)c1 | 11 | -2 | x | 0
C[C@@H]1CCCCO[C@H](CN(C)C(=O)Nc2cccc3ccccc23)[C@H](C)CN([C@H](C)CO)C(=O)c2cc(NS(=O)(=O)c3ccc(Cl)cc3)ccc2O1 | 58* | -11 | x | 0
C=C(C)[C@@H]1CC[C@]2(C(=O)O)CC[C@]3(C)[C@H](CC[C@@H]4[C@@]5(C)CC[C@H](O)C(C)(C)[C@@H]5CC[C@]43C)[C@@H]12 | -7 | -6 | 0 | 0
Cc1c(Cl)c([N+](=O)[O-])nn1CC(=O)NCc1cccs1 | -15 | -3 | -2 | 0
O=C(CN1C(=O)NC2(CCCC2)C1=O)N1CCN(S(=O)(=O)c2ccccc2F)CC1 | 2 | 2 | x | 0
COc1ccc(C#Cc2ccc([C@@H]3[C@H](CO)N4CCCCN(C)C[C@@H]34)cc2)cc1 | -25 | -3 | 1 | 0
CCCCCCOc1ccc(C(CC(N)=O)C(=O)O)cc1 (stereo not drawn) | 8 | 5 | 80* | 0
CC(C)NC(=O)Nc1ccc2c(c1)CC(=O)N([C@H](C)CO)C[C@H](C)[C@H](CN(C)Cc1ccc(-c3ccccc3)cc1)O2 | 28* | -2 | x | -1
CCc1cc2c(C)ccc(C)c2nc1SCC(=O)Nc1cc(C)on1 | 11 | -1 | x | 0
COc1cc(/C=N/Nc2ccccc2)ccc1OC(=O)c1cccs1 | x | x | x | 0
O=C(NC1CCCCC1)[C@H]1[C@H](CO)[C@H]2Cn3c(cccc3=O)[C@H]2N1C(=O)CC1CC1 | 4 | 102* | 0 | 0
Cc1ccc(OCC(=O)NC2CCCc3ccccc32)c(C)c1 (stereo not drawn) | x | x | 1 | 0
CCC(=O)N1CC2(C1)[C@@H](c1ccc(-c3cccc(C)c3)cc1)[C@@H](CO)N2S(C)(=O)=O | 27* | 0 | 0 | 0
FC(F)(F)c1ccccc1CN1CCCc2nc(-c3ccc(Br)cc3)ccc21 | 42* | -14 | 0 | 0
C[C@@H]1CN([C@H](C)CO)C(=O)c2cc(-c3ccccc3)cnc2O[C@H]1CN(C)C(=O)Cc1cccnc1 | -5 | 9 | 0 | -1
C[C@@H]1CCCCO[C@@H](CN(C)C(=O)Nc2cccc3ccccc23)[C@@H](C)CN([C@H](C)CO)C(=O)c2cc(NS(=O)(=O)c3ccc(Cl)cc3)ccc2O1 | 5 | 10 | x | 0
CN1C(c2ccccc2)CCOS1(=O)=O (stereo not drawn) | 47* | 4 | x | 0
Cc1ccccc1NC(=O)c1cc[n+]([O-])cc1 | -1 | 5 | 41* | 0
Cc1ccc([C@H]2C(C(=O)O)=C[C@@H](C(C)(C)C)N2S(=O)(=O)c2ccc(C)cc2)cc1 | u | -7 | 1 | 0
CCC(N=c1cc(-c2ccc(OC)c(OC)c2)oc2ccc(C)cc12)C(=O)O (stereo not drawn) | 22* | -3 | x | 0
C[C@@H]1CN([C@H](C)CO)C(=O)c2cc(NS(=O)(=O)c3ccc(Cl)cc3)ccc2O[C@H]1CN(C)Cc1ccccc1 | -2 | 21 | x | -1
O=C(C[C@@H]1CC[C@H](NC(=O)Nc2ccc3c(c2)OCO3)[C@H](CO)O1)NCc1ccc2c(c1)OCO2 | -1 | -17 | 0 | 0
C[C@H]1CN([C@@H](C)CO)C(=O)c2cc(NS(=O)(=O)c3cn(C)cn3)ccc2O[C@H]1CN(C)Cc1ccncc1 | 6 | -47 | -5 | -1
SMILES | DENV2 CPE rescue | S100A4 MyoIIA | E-selectin induc | XiGFP reactiv
COc1ccc2c(c1)C(=O)N(CCc1ccc(S(=O)(=O)NC(=O)NC3CCCCC3)cc1)C(=O)C2(C)C | u | 9 | 0 | 0
COc1ccc(NC(=O)Nc2ccc3c(c2)CC(=O)N([C@@H](C)CO)C[C@H](C)[C@@H](CN(C)S(=O)(=O)c2ccc(F)cc2)O3)cc1 | 0 | -1 | 0 | -1
NC(=O)C1CCN(c2nc(-c3ccccc3N)cs2)CC1 | x | x | 1 | 0
COc1ccc(-c2ccc([C@@H]3[C@H]4CN(CC5CCOCC5)CCCCN4[C@H]3CO)cc2)cc1 | 63* | -6 | 0 | 0
C[C@@H]1CCCCO[C@H](CN(C)C(=O)C2CCCCC2)[C@H](C)CN([C@H](C)CO)C(=O)c2cc(NC(=O)C3CCCCC3)ccc2O1 | -3 | -8 | 0 | 0
C[C@@H]1CN([C@H](C)CO)C(=O)c2cc(N(C)C)ccc2O[C@H]1CN(C)Cc1ccc2c(c1)OCO2 | -9 | -3 | -1 | -1
CCOC(=O)[C@H]1[C@H]2COc3ccc(Br)cc3[C@@H]2N2C(=O)CN(Cc3ccco3)C(=O)[C@@]12C | 50* | -4 | 0 | 0
COc1ccc(NC(=O)N(C)C[C@@H]2OCCCC[C@@H](C)Oc3ccc(NC(=O)Nc4ccccc4)cc3C(=O)N([C@H](C)CO)C[C@@H]2C)cc1 | 39* | -2 | 0 | 0
COc1ccccc1S(=O)(=O)N(C)C[C@H]1Oc2cc(C#CCC(C)C)ccc2S(=O)(=O)N([C@@H](C)CO)C[C@@H]1C | 103* | 6 | x | 0
C=CCN1C(=O)[C@]2(O[C@H](CCO)[C@@H]([Si](C)(C)c3ccc(OC)cc3)[C@@H]2C)c2cc(NC(=O)[C@H](C)O)ccc21 | 42* | 1 | x | x
O=C(CN1CCOCC1)N1CCCCN2[C@H](CO)[C@H](c3ccc(C#Cc4ccccc4F)cc3)[C@@H]2C1 | 48* | -18 | 1 | 0
C[C@@H]1CCCCO[C@H](CN(C)C(=O)Nc2ccc(F)cc2)[C@H](C)CN([C@@H](C)CO)C(=O)c2cc(NC(=O)c3ccncc3)ccc2O1 | 10 | 16 | 0 | 0
Cc1noc(C)c1NC(=O)Nc1ccc2c(c1)C(=O)N([C@H](C)CO)C[C@@H](C)[C@H](CN(C)Cc1ccc(-c3ccccc3)cc1)O2 | 0 | 0 | 8 | -1
CCN1/C(=C/c2ccc3cc(C)ccc3[n+]2CC)Sc2ccccc21 | x | -32 | x | 448*

Source: PubChem BioAssay (Broad Institute)
